According to ChEMBL document CHEMBL2331152, “Multivalent Interactions: Synthesis and Evaluation of Melanotropin Multimers - Tools for Melanoma Targeting” (ACS Med Chem Lett, 2013):
Calls of active or inactive are those of the source. The rule behind the calls is not given here.

Columns and labels:
Melanocortin receptor 4 [1] = target: T1, Melanocortin receptor 4 (Homo sapiens, UniProt P32245); test: Displacement of Eu-NDP-alpha-MSH from human MC4R expressed in HEK293 cells by time resolved fluorescence binding assay relative to multimer 1M; type: cell-based
Method in brief: (§1)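 Competition binding on HEK293 cells transfected to overexpress MC4R, against europium-labelled NDP-α-MSH tracer, read by time-resolved fluorescence. IC50 values are averaged from four experiments run in quadruplicate. Relative potency is expressed against the monovalent ligand.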

Melanocortin receptor 4 [2] = target: T1, Melanocortin receptor 4; test: Inhibition of human MC4R expressed in HEK293 cells assessed as cAMP accumulation by chemiluminescent immunoassay; type: functional, cell-based
HEK293 [3] = test: Cytotoxicity against human HEK293 cells assessed as cell viability at 1 uM upto 48 hrs; type: cell-based; settings: hek293, 48 h
Method in brief: (§2)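 Cell viability was measured at three concentrations and three incubation times, up to 48 h. Values are expressed as % of untreated control and are the average of three independent experiments run in triplicate.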

HEK293 [4] = test: Cytotoxicity against human HEK293 cells assessed as cell viability at 10 uM upto 2 days; type: cell-based; settings: hek293, 48 h; method in brief: as §2
HEK293 [5] = test: Drug uptake in human HEK293 cells assessed as localization measured at 3 mins of incubation by FM 1-43 dye-microscopy; type: ADME, cell-based; settings: hek293, 0.05 h
HEK293 [6] = test: Drug uptake in human HEK293 cells assessed as localization at cell surface measured after 90 mins of incubation by FM 1-43 dye-microscopy; type: ADME, cell-based
Method in brief: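 Ligands were Cy5-labelled through a triarginine linker and incubated with cells for 90 min. The membrane probe FM 1-43 was added two minutes before image acquisition. Membrane localization was assessed by epifluorescence microscopy.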

Melanocortin receptor 4 [7] = target: T1, Melanocortin receptor 4; test: Displacement of Eu-NDP-alpha-MSH from human MC4R expressed in HEK293 cells by time resolved fluorescence binding assay; type: cell-based; method in brief: as §1

T1 sequence (P32245 whole entry): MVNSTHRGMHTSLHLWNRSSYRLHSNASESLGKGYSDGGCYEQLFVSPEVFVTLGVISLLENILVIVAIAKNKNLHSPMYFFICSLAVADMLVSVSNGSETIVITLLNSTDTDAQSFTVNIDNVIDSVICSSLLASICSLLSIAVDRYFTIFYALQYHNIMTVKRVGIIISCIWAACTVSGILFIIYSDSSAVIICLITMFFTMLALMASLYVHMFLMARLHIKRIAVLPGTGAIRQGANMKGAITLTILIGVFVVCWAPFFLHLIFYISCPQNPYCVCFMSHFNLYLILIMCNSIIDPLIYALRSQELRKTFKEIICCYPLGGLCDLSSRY

N=C(N)NCCC[C@H](NC(=O)[C@@H](Cc1ccccc1)NC(=O)[C@H](Cc1cnc[nH]1)NC(=O)CCc1cn(CC(=O)NCCCC(CCCNC(=O)Cn2cc(CCC(=O)N[C@@H](Cc3cnc[nH]3)C(=O)N[C@H](Cc3ccccc3)C(=O)N[C@@H](CCCNC(=N)N)C(=O)N[C@@H](Cc3c[nH]c4ccccc34)C(N)=O)nn2)(NC(=O)CNC(=O)Cn2cc(CCC(=O)N[C@@H](Cc3cnc[nH]3)C(=O)N[C@H](Cc3ccccc3)C(=O)N[C@@H](CCCNC(=N)N)C(=O)N[C@@H](Cc3c[nH]c4ccccc34)C(N)=O)nn2)C(=O)NCCC(N)=O)nn1)C(=O)N[C@@H](Cc1c[nH]c2ccccc12)C(N)=O (stereo not given in full)
fold change (FC) (Melanocortin receptor 4 [1]): 350
Activity (Melanocortin receptor 4 [2]): Active

CC(=O)NCC(=O)NC(CCCNC(=O)CCNC(=O)C(CCCNC(=O)Cn1cc(CCC(=O)N[C@@H](Cc2cnc[nH]2)C(=O)N[C@H](Cc2ccccc2)C(=O)N[C@@H](CCCNC(=N)N)C(=O)N[C@@H](Cc2c[nH]c3ccccc23)C(N)=O)nn1)(CCCNC(=O)Cn1cc(CCC(=O)N[C@@H](Cc2cnc[nH]2)C(=O)N[C@H](Cc2ccccc2)C(=O)N[C@@H](CCCNC(=N)N)C(=O)N[C@@H](Cc2c[nH]c3ccccc23)C(N)=O)nn1)NC(=O)CNC(=O)Cn1cc(CCC(=O)N[C@@H](Cc2cnc[nH]2)C(=O)N[C@H](Cc2ccccc2)C(=O)N[C@@H](CCCNC(=N)N)C(=O)N[C@@H](Cc2c[nH]c3ccccc23)C(N)=O)nn1)(CCCNC(=O)CCNC(=O)C(CCCNC(=O)Cn1cc(CCC(=O)N[C@@H](Cc2cnc[nH]2)C(=O)N[C@H](Cc2ccccc2)C(=O)N[C@@H](CCCNC(=N)N)C(=O)N[C@@H](Cc2c[nH]c3ccccc23)C(N)=O)nn1)(CCCNC(=O)Cn1cc(CCC(=O)N[C@@H](Cc2cnc[nH]2)C(=O)N[C@H](Cc2ccccc2)C(=O)N[C@@H](CCCNC(=N)N)C(=O)N[C@@H](Cc2c[nH]c3ccccc23)C(N)=O)nn1)NC(=O)CNC(=O)Cn1cc(CCC(=O)N[C@@H](Cc2cnc[nH]2)C(=O)N[C@H](Cc2ccccc2)C(=O)N[C@@H](CCCNC(=N)N)C(=O)N[C@@H](Cc2c[nH]c3ccccc23)C(N)=O)nn1)C(=O)NCCC(N)=O (stereo not given in full)
fold change (FC) (Melanocortin receptor 4 [1]): 104
Activity (HEK293 [3]): Non-toxic
Activity (HEK293 [4]): Non-toxic
Activity (Melanocortin receptor 4 [2]): Active

CCCC[C@H](NC(=O)[C@H](CO)NC(=O)[C@H](Cc1ccc(O)cc1)NC(=O)[C@H](CO)NC(C)=O)C(=O)N[C@@H](CCC(=O)O)C(=O)N[C@@H](Cc1cnc[nH]1)C(=O)N[C@H](Cc1ccccc1)C(=O)N[C@@H](CCCNC(=N)N)C(=O)N[C@@H](Cc1c[nH]c2ccccc12)C(=O)NCC(=O)N[C@@H](CCCCNC(=O)CCCCC[N+]1=C(/C=C/C=C/C=C2/N(C)c3ccccc3C2(C)C)C(C)(C)c2ccccc21)C(=O)N1CCC[C@H]1C(=O)N[C@H](C(N)=O)C(C)C
Drug uptake (HEK293 [5]): Not Active
Drug uptake (HEK293 [6]): Active

CC(=O)NCCCC(CCCNC(C)=O)(NC(=O)CNC(=O)Cn1cc(CCC(=O)N[C@@H](Cc2cnc[nH]2)C(=O)N[C@H](Cc2ccccc2)C(=O)N[C@@H](CCCN=C(N)N)C(=O)N[C@@H](Cc2c[nH]c3ccccc23)C(=O)O)nn1)C(=O)NCCC(N)=O
IC50 (Melanocortin receptor 4 [7]): 4.9 µM

CN1/C(=C/C=C/C=C/C2=[N+](CCCCCC(=O)NCCCC[C@H](NC(=O)[C@@H](CCCNC(=N)N)NC(=O)[C@H](CCCNC(=N)N)NC(=O)[C@@H](CCCNC(=N)N)NC(=O)CCNC(=O)C(CCCNC(=O)Cn3cc(CCC(=O)N[C@@H](Cc4cnc[nH]4)C(=O)N[C@H](Cc4ccccc4)C(=O)N[C@@H](CCCNC(=N)N)C(=O)N[C@@H](Cc4c[nH]c5ccccc45)C(N)=O)nn3)(CCCNC(=O)Cn3cc(CCC(=O)N[C@@H](Cc4cnc[nH]4)C(=O)N[C@H](Cc4ccccc4)C(=O)N[C@@H](CCCNC(=N)N)C(=O)N[C@@H](Cc4c[nH]c5ccccc45)C(N)=O)nn3)NC(=O)CNC(=O)Cn3cc(CCC(=O)N[C@@H](Cc4cnc[nH]4)C(=O)N[C@H](Cc4ccccc4)C(=O)N[C@@H](CCCNC(=N)N)C(=O)N[C@@H](Cc4c[nH]c5ccccc45)C(N)=O)nn3)C(N)=O)c3ccccc3C2(C)C)C(C)(C)c2ccccc21 (stereo not given in full)
Drug uptake (HEK293 [5]): Not Active
Drug uptake (HEK293 [6]): Active

CC(=O)NCC(=O)NC(CCCNC(=O)CCNC(=O)C(CCCNC(=O)Cn1cc(CCC(=O)N[C@@H](Cc2cnc[nH]2)C(=O)N[C@H](Cc2ccccc2)C(=O)N[C@@H](CCCNC(=N)N)C(=O)N[C@@H](Cc2c[nH]c3ccccc23)C(N)=O)nn1)(CCCNC(=O)Cn1cc(CCC(=O)N[C@@H](Cc2cnc[nH]2)C(=O)N[C@H](Cc2ccccc2)C(=O)N[C@@H](CCCNC(=N)N)C(=O)N[C@@H](Cc2c[nH]c3ccccc23)C(N)=O)nn1)NC(=O)CNC(=O)Cn1cc(CCC(=O)N[C@@H](Cc2cnc[nH]2)C(=O)N[C@H](Cc2ccccc2)C(=O)N[C@@H](CCCNC(=N)N)C(=O)N[C@@H](Cc2c[nH]c3ccccc23)C(N)=O)nn1)(CCCNC(=O)CCNC(=O)C(CCCNC(=O)Cn1cc(CCC(=O)N[C@@H](Cc2cnc[nH]2)C(=O)N[C@H](Cc2ccccc2)C(=O)N[C@@H](CCCNC(=N)N)C(=O)N[C@@H](Cc2c[nH]c3ccccc23)C(N)=O)nn1)(CCCNC(=O)Cn1cc(CCC(=O)N[C@@H](Cc2cnc[nH]2)C(=O)N[C@H](Cc2ccccc2)C(=O)N[C@@H](CCCNC(=N)N)C(=O)N[C@@H](Cc2c[nH]c3ccccc23)C(N)=O)nn1)NC(=O)CNC(=O)Cn1cc(CCC(=O)N[C@@H](Cc2cnc[nH]2)C(=O)N[C@H](Cc2ccccc2)C(=O)N[C@@H](CCCNC(=N)N)C(=O)N[C@@H](Cc2c[nH]c3ccccc23)C(N)=O)nn1)C(=O)NCCC(=O)N[C@H](CCCNC(=N)N)C(=O)N[C@@H](CCCNC(=N)N)C(=O)N[C@H](CCCNC(=N)N)C(=O)N[C@@H](CCCCNC(=O)CCCCC[N+]1=C(/C=C/C=C/C=C2/N(C)c3ccccc3C2(C)C)C(C)(C)c2ccccc21)C(N)=O (stereo not given in full)
Drug uptake (HEK293 [5]): Not Active
Drug uptake (HEK293 [6]): Active

N=C(N)NCCC[C@H](NC(=O)[C@@H](Cc1ccccc1)NC(=O)[C@H](Cc1cnc[nH]1)NC(=O)CCc1cn(CC(=O)NCC(=O)NC(CCCNC(=O)Cn2cc(CCC(=O)N[C@@H](Cc3cnc[nH]3)C(=O)N[C@H](Cc3ccccc3)C(=O)N[C@@H](CCCN=C(N)N)C(=O)N[C@@H](Cc3c[nH]c4ccccc34)C(N)=O)nn2)(CCCNC(=O)Cn2cc(CCC(=O)N[C@@H](Cc3cnc[nH]3)C(=O)N[C@H](Cc3ccccc3)C(=O)N[C@@H](CCCN=C(N)N)C(=O)N[C@@H](Cc3c[nH]c4ccccc34)C(N)=O)nn2)C(=O)NCCC(N)=O)nn1)C(=O)N[C@@H](Cc1c[nH]c2ccccc12)C(N)=O
Activity (HEK293 [3]): Non-toxic
Activity (HEK293 [4]): Non-toxic
